# From PubChem
# TRAIL sens C8: sensitizes caspase-8 expressing cells to TRAIL. NB7+C8 cells + TRAIL, ATPlite viability luminescence. inhibition (viability loss, TRAIL sensitization), % at 10 µM. actives 1% (n = 360,000);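 active means compounds causing at least 50% loss of cell viability in the single-dose screen, relative to plate controls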
# FLuc act counter: firefly luciferase counter-screen for stimulation assays | P08659 | 200,000 tested, under 10 active | ATPlite luciferase biochemical, luminescence, 10 min; 0 = ATP-free wells, 1 = DMSO control | AID 1027 | activation factor at 10 µM;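 active means luciferase activation factor, scaled between plate controls, of at least 2 with compound at 10 µM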
# Target sequence (P08659 whole entry, looked up): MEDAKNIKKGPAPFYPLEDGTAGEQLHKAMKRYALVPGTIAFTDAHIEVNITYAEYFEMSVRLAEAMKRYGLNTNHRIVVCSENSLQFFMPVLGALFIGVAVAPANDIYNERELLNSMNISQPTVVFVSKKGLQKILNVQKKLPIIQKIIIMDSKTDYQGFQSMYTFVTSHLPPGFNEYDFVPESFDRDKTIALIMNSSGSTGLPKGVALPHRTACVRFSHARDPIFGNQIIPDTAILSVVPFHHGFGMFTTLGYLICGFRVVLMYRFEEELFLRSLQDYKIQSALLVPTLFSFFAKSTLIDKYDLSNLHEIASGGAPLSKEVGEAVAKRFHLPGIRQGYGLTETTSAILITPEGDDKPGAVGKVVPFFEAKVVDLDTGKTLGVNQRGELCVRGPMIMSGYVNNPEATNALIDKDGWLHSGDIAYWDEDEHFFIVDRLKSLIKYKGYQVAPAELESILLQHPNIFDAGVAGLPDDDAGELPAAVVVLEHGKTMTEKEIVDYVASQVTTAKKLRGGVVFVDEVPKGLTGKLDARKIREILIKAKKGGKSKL
#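 Material: Luciferase/luciferin reagent mix; Doses: test compounds dosed from 2 mM stocks in 100% DMSO; Schedule: 10 min incubation after luciferase reagent addition, room temperature; Measured by: luminescence from luciferase reaction; Read-out: luminescence gain marking luciferase activators.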
# PKD1 inh: inhibitors of human PKD1 kinase; inhibition, % (test concentration not listed); Q15139; PKD1 kinase fluorescence polarization assay; actives 0.056% (n = 200,000); AID 797; in the data active means inhibition above about 50%
# PPC-1+TRAIL kill: kills PPC-1 cancer cells in the presence of TRAIL; cell killing (% activity), % at 4 µM or 5 µM; PPC-1 cells + TRAIL, ATPLite viability luminescence; actives 0.41% (n = 220,000);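 active means cell killing above 50% in the first pass at 4 µM, then a duplicate retest at 5 µM averaging 50% or more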;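 further: plate controls were cells with TRAIL plus DMSO for no effect and medium-only wells lacking cells for full effect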
# Wee1 degr inh: blocks degradation of human Wee1 kinase; actives 1.2% (n = 220,000); HeLa Luc-Wee1K328M stability, luciferase luminescence; 100% = proteasome inhibitor MG132 effect; reporter increase, % at 5 µM;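 active means activation above the mean of all tested compounds plus 3 SD, set per screening run, cut at about 8.8% in these data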;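 further: cells exposed to compound for 20 h before luminescence read; 0% = DMSO alone and 100% = MG132 at 30 µM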
# FLuc inhib CS: counter-screen for luciferase assay inhibitors: firefly luciferase inhibition. ATPLite firefly luciferase biochemical luminescence, 10 min. P08659. actives 1.5% (n = 200,000). inhibition, % at 10 µM;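 active means inhibition above about 50% when tested at 10 µM, limit read from the data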
# Wee1 degr conf: confirmation of human Wee1 degradation inhibitors; shares compounds with Wee1 degr inh; actives 4% (n = 1,100); HeLa Luc-Wee1K328M degradation, luminescence; vehicle 0%, proteasome-blocked wells 100%; activation, % at 5 µM; in the data active means activation above about 8.9%
# An asterisk follows results filed as active; . = not tested or not shown. Most compounds without a hit are left out; they make up all but 2.2% or so of the library.
SMILES,TRAIL sens C8,FLuc act counter,PKD1 inh,PPC-1+TRAIL kill,Wee1 degr inh,FLuc inhib CS,Wee1 degr conf
COCCn1c(Cc2ccccc2)nnc1SC(C)C(=O)NC1CC1 (stereo not given),0,.,.,.,.,.,.
Cc1ccc(/C(N)=N/OC(=O)CCC2CCCCC2)cc1,2,1,0,11,-2,2,.
Cc1ccc(S(=O)(=O)N2CCOCC2)cc1C(=O)N(C)CCOc1ccc(Cl)cc1,-11,.,.,16,12*,.,0
COc1cc(C(C)=O)ccc1OC(=O)c1cc2cccc(OC)c2oc1=O,-27,1.1,7,7,53*,-8,3
CC(=O)O/N=C/c1c(NCc2ccccc2)nc2c(C)cccn2c1=O,-18,.,.,8,12*,.,2
CC(=O)N1c2ccc(S(=O)(=O)N3CCCC(C(=O)NC4CCCC(C)C4C)C3)cc2CC1C (stereo not given),-10,.,.,.,.,.,.
C/C(=N\NC(=O)c1nc2ccccn2c1C)c1ccc2c(c1)OCO2,5,1,0,16,12*,1,4
O=C1CC(c2ccc(O)cc2)Oc2cc(O)cc(O)c21 (stereo not given),4,1,-4,12,-2,-3,.
COc1ccc(N2CCN(c3nc4cc(C)ccc4cc3C=O)CC2)cc1,10,.,.,.,.,.,.
CCN(CC)c1ccc(/C=N/NC(=O)c2cnccn2)cc1,21,0.3,1,36,15*,66*,19*
CN1CCN(C(=O)c2cc3c(c(-c4cccc(-c5cc6ccccc6o5)c4)n2)[C@@H](CCO)N(S(=O)C(C)(C)C)C3)CC1 (stereo not given in full),-19,.,.,.,.,.,.
CC1=NN(C(=O)CCc2ccccc2)C(O)(c2ccncc2)C1 (stereo not given),-2,1,-4,3,-2,-3,.
O=C(O)c1ccc(OCc2cn3ccccc3n2)cc1,6,.,.,12,-1,.,.
CN(C)CCCNc1oc(-c2ccccc2)nc1C#N,-5,1.1,0,16,14*,-6,-1
O=C(Oc1ccc(=O)n(-c2ccccc2)n1)c1cccc(Cl)c1,-3,1,-13,22,11*,-3,3
CCc1nnc(NC(=O)CCc2c[nH]c3ccccc23)s1,-13,1.1,-2,-21,15*,-6,2
CC(C)(C)OC(=O)N1CCC(c2c(C(=O)NC3CC3)cnn2-c2ccccc2)CC1,-4,.,.,.,.,.,.
O=C(NC(=S)N(CCO)Cc1ccccc1)c1cc(Br)ccc1Cl,-4,1.1,-3,14,11*,-8,-1
CCOC(=O)C(=Cc1c[nH]c2ccc(S(=O)(=O)N(C)C)cc12)C(=O)OCC,1,.,.,9,12*,.,1
Cc1cc(NC(=O)CN2CCC(n3nnc4cc(C(F)(F)F)ccc43)CC2)no1,2,1.1,7,-3,2,-7,.
CCCCn1c(=O)nc2n(-c3ccccc3C)c3ccccc3cc-2c1=O,9,1,0,16,-2,-4,.
CCCCCCCNC(=O)C1(CC2CC(c3ccc(Cl)cc3)=NO2)CCN(C(=O)Cc2ccc(F)cc2)CC1 (stereo not given),22,.,.,.,.,.,.
O=S1(=O)CCN(C2CCCCCC2)CC1,3,.,.,.,.,.,.
Cc1c(O)ccc2c(O)c(NC(=O)c3ccc4c(c3)CCC(C)(C)O4)c(=O)oc12,4,.,.,11,12*,.,-1
COC(=O)c1c(NC(=O)c2ccc(C)cc2)csc1C,9,.,.,21,13*,.,4
SMILES,TRAIL sens C8,FLuc act counter,PKD1 inh,PPC-1+TRAIL kill,Wee1 degr inh,FLuc inhib CS,Wee1 degr conf
CCNC(=S)NNC(=O)CC(C)C,-1,1,-8,9,3,-4,.
c1coc(-c2nnc(-c3ccc4c(c3)OCO4)o2)c1,.,0.6,-5,27,-1,38,.
O=[N+]([O-])c1ccc(Sc2cccc3cccnc23)c([N+](=O)[O-])c1,8,1.1,6,20,16*,-10,-2
O=C(CCNS(=O)(=O)c1ccccc1)NNC(=O)COc1ccccc1F,-2,.,.,.,.,.,.
ON=C1c2cc(OCCN3CCCCC3)ccc2-c2ccc(OCCN3CCCCC3)cc21,30,.,.,.,.,.,.
C=C(C)COc1ccc(-c2[nH]ncc2Oc2ccc(OC)cc2)c(O)c1,6,.,.,-9,18*,.,4
Cn1nc(C(=O)Nc2cccc(C(F)(F)F)c2)ccc1=O,6,1.1,-11,20,11*,-10,1
Cc1[nH][nH]c(=O)c1C(c1ccc([N+](=O)[O-])cc1)c1c(C)[nH][nH]c1=O,-16,.,.,12,11*,.,0
CC1CCCCN1C(=O)Cn1c(=O)n(-c2ccc(F)cc2)c(=O)c2sccc21 (stereo not given),16,1,1,-3,11*,-3,4
O=c1cc(/C=C/c2ccccc2)oc2c1ccc1ccccc12,30,1,-2,14,11*,0,7
O=C(Nc1nc(-c2ccccn2)cs1)c1ccc2c(c1)OCCO2,51*,0.2,-1,49,31*,79*,2
COc1ccccc1CNC(=O)c1ccc(OC(F)F)c(OC)c1,-5,1,-4,9,1,1,.
COC(=O)c1cc(NC(=O)c2cc(-c3ccc(OC)cc3)oc2C(F)(F)F)ccc1N1CCOCC1,3,.,.,5,12*,.,2
CCOC(=O)CN(C(=O)COc1ccc2c(C)cc(=O)oc2c1)c1ccc(OCC)cc1,-8,1,-3,14,13*,-2,1
COc1ccc(Nc2nc(Cl)nc(Nc3ccc(OC)cc3)n2)cc1,-8,1,-5,-10,13*,-4,2
Cc1cc(C)n2nc(C(=O)NCc3ccco3)cc2n1,6,1.1,1,16,17*,-9,1
CC(C)(C)c1cc(NC(=O)CCSc2nnc3ccccn23)cc(C(C)(C)C)c1,9,.,-5,.,-1,.,.
NS(=O)(=O)c1ccc(NC(=S)NCCc2ccccc2)cc1,-5,1.1,0,26,3,-9,.
COc1ccc(Cl)cc1NC(=O)CN(C)C(=O)c1cc(C)oc1C,-3,.,.,.,.,.,.
CC(NC(=O)COC(=O)C1CSC2(C)CCC(=O)N12)C12CC3CC(CC(C3)C1)C2 (stereo not given),-9,1,4,-3,12*,-1,0
Cc1ccsc1/C=N/Nc1nc2ccccc2s1,25,0.4,-4,21,14*,64*,6
N#Cc1ccsc1NC(=O)CN1CCN(S(=O)(=O)c2ccccc2C(F)(F)F)CC1,-15,1.1,11,22,1,-12,.
CC[C@@H](C)[C@H](N)C(=O)NC[C@H]1O[C@@H](n2cnc3c(N)ncnc32)[C@H](O)[C@@H]1O,-9,.,.,.,.,.,.
Cc1ccc2c(CSc3nnc(C4CC4)n3N)cc(=O)oc2c1C,-14,1,2,11,12*,-1,2
